ChEMBL document CHEMBL1649115, “Enhanced susceptibility to antifungal oligopeptides in yeast strains overexpressing ABC multidrug efflux pumps” (Antimicrob Agents Chemother, 2008)
Converted amounts (≈) assume the structure as drawn. Non-standard residues stand in square brackets, D forms with d. Residues, ends and D or L forms follow the SMILES beside them. *: point of attachment. Phe(3-F) = N[C@@H](Cc1cccc(F)c1)C(=O)O; Ethyl(2-NH2) = NCC*

Legend:
[1] = tested on: Candida albicans; experiment: Prodrug stability in fluconazole sensitive Candida albicans isolate B3 assessed as compound cleavage rate measured per mg of protein; format: ADME, organism-based; details: in vivo
[2] = tested on: Saccharomyces cerevisiae; experiment: Prodrug stability in Saccharomyces cerevisiae ADCDR1 expressing Candida albicans CDR1 efflux pump assessed as compound cleavage rate measured per mg of protein; format: ADME, organism-based; details: in vivo
[3] = tested on: Saccharomyces cerevisiae; experiment: Prodrug stability in Saccharomyces cerevisiae AD12345678 assessed as compound cleavage rate measured per mg of protein; format: ADME, organism-based; details: in vivo
[4] = tested on: Saccharomyces cerevisiae; experiment: Drug uptake in Saccharomyces cerevisiae ADCDR1 expressing Candida albicans CDR1 efflux pump at 200 uM pretreated for 10 mins measured after 60 mins by fluorescamine staining; format: ADME, organism-based; details: in vivo, 1 h
[5] = tested on: Saccharomyces cerevisiae; experiment: Prodrug stability in wild type Saccharomyces cerevisiae ATCC 9763 assessed as compound cleavage rate measured per mg of protein; format: ADME, organism-based; details: in vivo
[6] = tested on: Saccharomyces cerevisiae; experiment: Drug uptake in Saccharomyces cerevisiae ADCDR2 expressing Candida albicans CDR2 efflux pump at 200 uM pretreated for 10 mins measured after 60 mins by fluorescamine staining; format: ADME, organism-based; details: in vivo, 1 h
[7] = tested on: Saccharomyces cerevisiae; experiment: Drug uptake in Saccharomyces cerevisiae ADMDR1 expressing Candida albicans MDR1 efflux pump at 200 uM pretreated for 10 mins measured after 60 mins by fluorescamine staining; format: ADME, organism-based; details: in vivo, 1 h
[8] = tested on: Saccharomyces cerevisiae; experiment: Prodrug stability in Saccharomyces cerevisiae ADMDR1 expressing Candida albicans MDR1 efflux pump assessed as compound cleavage rate measured per mg of protein; format: ADME, organism-based; details: in vivo
[9] = tested on: Saccharomyces cerevisiae; experiment: Drug uptake in Saccharomyces cerevisiae AD12345678 at 200 uM pretreated for 10 mins measured after 60 mins by fluorescamine staining; format: ADME, organism-based; details: in vivo, 1 h
[10] = tested on: Candida albicans; experiment: Prodrug stability in fluconazole sensitive Candida albicans isolate Gu4 assessed as compound cleavage rate measured per mg of protein; format: ADME, organism-based; details: in vivo
Summary of the method: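 Oligopeptides were incubated with cell extracts of the yeast cells, and their hydrolytic enzymes cleaved them. The amino acids released were quantified by the Cd-ninhydrin method.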

[11] = tested on: Candida albicans; experiment: Prodrug stability in wild type Candida albicans 10261 assessed as compound cleavage rate measured per mg of protein; format: ADME, organism-based; details: in vivo
[12] = tested on: Saccharomyces cerevisiae; experiment: Prodrug stability in Saccharomyces cerevisiae ADCDR2 expressing Candida albicans CDR2 efflux pump assessed as compound cleavage rate measured per mg of protein; format: ADME, organism-based; details: in vivo
[13] = tested on: Candida albicans; experiment: Antifungal activity against fluconazole resistant Candida albicans isolate B4 overexpressing MDR1 in RPMI-1640 buffered medium after 24 hrs by microdilution method; format: functional
Summary of the method: (§1)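 C. albicans cells were grown in 2% glucose, 1% yeast extract, 1% Bacto peptone medium before testing. […] CARE-2 fingerprinting confirmed that each pair is a single strain.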

[14] = tested on: Candida albicans; experiment: Antifungal activity against wild type Candida albicans 10261 in RPMI-1640 buffered medium after 24 hrs by microdilution method; format: functional; summary of the method: as §1
[15] = tested on: Saccharomyces cerevisiae; experiment: Antifungal activity against Saccharomyces cerevisiae AD12345678 in YNPG-proline medium after 24 hrs by microdilution method; format: functional; details: AD12345678, 24 h
[16] = tested on: Candida albicans; experiment: Antifungal activity against fluconazole sensitive Candida albicans isolate Gu4 in RPMI-1640 buffered medium after 24 hrs by microdilution method; format: functional; summary of the method: as §1
[17] = tested on: Candida albicans; experiment: Antifungal activity against fluconazole resistant Candida albicans isolate Gu5 overexpressing CDR1 and CDR2 in RPMI-1640 buffered medium after 24 hrs by microdilution method; format: functional; details: isolate Gu5, 24 h
Summary of the method: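 C. albicans cells were grown in 2% glucose, 1% yeast extract, 1% Bacto peptone medium before testing. CARE-2 fingerprinting confirmed that each pair is a single strain.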

[18] = tested on: Saccharomyces cerevisiae; experiment: Antifungal activity against Saccharomyces cerevisiae ADCDR1 expressing Candida albicans CDR1 efflux pump in YNPG-proline medium after 24 hrs by microdilution method; format: functional; details: ADCDR1, 24 h
[19] = tested on: Candida albicans; experiment: Antifungal activity against fluconazole sensitive Candida albicans isolate B3 in RPMI-1640 buffered medium after 24 hrs by microdilution method; format: functional; summary of the method: as §1
[20] = tested on: Saccharomyces cerevisiae; experiment: Antifungal activity against Saccharomyces cerevisiae ADCDR2 expressing Candida albicans CDR2 efflux pump in YNPG-proline medium after 24 hrs by microdilution method; format: functional; details: ADCDR2, 24 h
[21] = tested on: Saccharomyces cerevisiae; experiment: Antifungal activity against Saccharomyces cerevisiae ADMDR1 expressing Candida albicans MDR1 efflux pump in YNPG-proline medium after 24 hrs by microdilution method; format: functional; details: ADMDR1, 24 h
[22] = tested on: Saccharomyces cerevisiae; experiment: Antifungal activity against wild type Saccharomyces cerevisiae ATCC 9763 in YNPG-proline medium after 24 hrs by microdilution method; format: functional; details: ATCC 9763, 24 h
[23] = tested on: Saccharomyces cerevisiae; experiment: Antifungal activity against Saccharomyces cerevisiae ADCDR1 expressing Candida albicans CDR1 efflux pump in YNPG medium containing 1 mg/ml […] after 24 hrs by microdilution method; format: functional; details: ADCDR1, 24 h
[24] = tested on: Saccharomyces cerevisiae; experiment: Antifungal activity against Saccharomyces cerevisiae ADCDR2 expressing Candida albicans CDR2 efflux pump in YNPG medium containing 1 mg/ml […] after 24 hrs by microdilution method; format: functional; details: ADCDR2, 24 h
[25] = tested on: Saccharomyces cerevisiae; experiment: Antifungal activity against Saccharomyces cerevisiae AD12345678 in YNPG medium containing 1 mg/ml […] after 24 hrs by microdilution method; format: functional; details: AD12345678, 24 h
[26] = tested on: Saccharomyces cerevisiae; experiment: Antifungal activity against wild type Saccharomyces cerevisiae ATCC 9763 in YNPG medium containing 1 mg/ml […] after 24 hrs by microdilution method; format: functional; details: ATCC 9763, 24 h
[27] = tested on: Saccharomyces cerevisiae; experiment: Antifungal activity against Saccharomyces cerevisiae ADMDR1 expressing Candida albicans MDR1 efflux pump in YNPG medium containing 1 mg/ml […] after 24 hrs by microdilution method; format: functional; details: ADMDR1, 24 h
[28] = Candida albicans, isolate B4, 24 h, read-out: MIC
[29] = Candida albicans, 10261, 24 h, read-out: MIC
[30] = Candida albicans, isolate Gu4, 24 h, read-out: MIC
[31] = Candida albicans, isolate B3, 24 h, read-out: MIC

Compound	Drug uptake [4] [nmol/min/mg]	Drug uptake [6] [nmol/min/mg]	Drug uptake [7] [nmol/min/mg]	Drug uptake [9] [nmol/min/mg]	MIC [13, 28] [µg/mL]	MIC [14, 29] [µg/mL]	MIC [15] [µg/mL]	MIC [16, 30] [µg/mL]	MIC [17] [µg/mL]	MIC [18] [µg/mL]	MIC [19, 31] [µg/mL]	MIC [20] [µg/mL]	MIC [21] [µg/mL]	MIC [22] [µg/mL]	MIC [23] [µg/mL]	MIC [24] [µg/mL]	MIC [25] [µg/mL]	MIC [26] [µg/mL]	MIC [27] [µg/mL]	also measured
CC(C)C[C@H](NC(=O)[C@H](CC(C)C)NC(=O)[C@H](CC(C)C)NC(=O)[C@@H](N)COCCN)C(=O)NCC(=O)O (H-S(Ethyl(2-NH2))LLLG-OH) [listing 1 of 2 here]	0.49	0.51	0.28	0.31	–	–	–	–	–	–	–	–	–	–	–	–	–	–	–	Stability [1]: 20 nmol/min; Stability [2]: 14 nmol/min; Stability [3]: 14 nmol/min; Stability [5]: 14 nmol/min; Stability [8]: 14 nmol/min; Stability [10]: 20 nmol/min; Stability [11]: 20 nmol/min; Stability [12]: 14 nmol/min
CSCC[C@H](NC(=O)[C@@H](N)CCSC)C(=O)N[C@@H](Cc1cccc(F)c1)C(=O)O (H-Met-Met-[Phe(3-F)]-OH)	1.11	1.23	0.67	0.64	128 (≈ 287 µM)	128 (≈ 287 µM)	512 (≈ 1150 µM)	128 (≈ 287 µM)	32 (≈ 71.8 µM)	32 (≈ 71.8 µM)	128 (≈ 287 µM)	32 (≈ 71.8 µM)	256 (≈ 575 µM)	256 (≈ 575 µM)	–	–	–	–	–	Stability [1]: 20 nmol/min; Stability [2]: 14 nmol/min; Stability [3]: 14 nmol/min; Stability [5]: 14 nmol/min; Stability [8]: 14 nmol/min; Stability [10]: 20 nmol/min; Stability [11]: 20 nmol/min; Stability [12]: 14 nmol/min
CC(C)C[C@H](NC(=O)[C@H](CC(C)C)NC(=O)[C@H](CC(C)C)NC(=O)[C@@H](N)COCCN)C(=O)NCC(=O)O (H-S(Ethyl(2-NH2))LLLG-OH) [listing 2 of 2 here]	–	–	–	–	–	–	256 (≈ 470 µM)	–	–	128 (≈ 235 µM)	–	128 (≈ 235 µM)	256 (≈ 470 µM)	256 (≈ 470 µM)	–	–	–	–	–	–
CC(C)C[C@H](NC(=O)[C@@H](N)COCCN)C(=O)NCC(=O)O	–	–	–	–	32 (≈ 101 µM)	128 (≈ 402 µM)	4 (≈ 12.6 µM)	256 (≈ 804 µM)	16 (≈ 50.3 µM)	1 (≈ 3.14 µM)	64 (≈ 201 µM)	1 (≈ 3.14 µM)	4 (≈ 12.6 µM)	8 (≈ 25.1 µM)	–	–	–	–	–	–
NC(Cc1cccc(F)c1)C(=O)O (centres undefined) [M-FLUOROPHENYLALANINE]	2.57	1.86	1.63	1.78	128 (≈ 699 µM)	256 (≈ 1400 µM)	–	128 (≈ 699 µM)	128 (≈ 699 µM)	–	128 (≈ 699 µM)	–	–	–	16 (≈ 87.3 µM)	16 (≈ 87.3 µM)	32 (≈ 175 µM)	32 (≈ 175 µM)	32 (≈ 175 µM)	–
[N-]=[N+]=CC(=O)OC[C@H](N)C(=O)O [AZASERINE]	2.15	1.92	1.7	1.75	32 (≈ 185 µM)	16 (≈ 92.4 µM)	–	16 (≈ 92.4 µM)	16 (≈ 92.4 µM)	–	32 (≈ 185 µM)	–	–	–	1 (≈ 5.78 µM)	1 (≈ 5.78 µM)	2 (≈ 11.6 µM)	2 (≈ 11.6 µM)	2 (≈ 11.6 µM)	–
NC(CC(=O)NO)C(=O)O (centres undefined)	2.25	1.69	1.25	1.54	256 (≈ 1730 µM)	256 (≈ 1730 µM)	–	256 (≈ 1730 µM)	128 (≈ 864 µM)	–	256 (≈ 1730 µM)	–	–	–	64 (≈ 432 µM)	64 (≈ 432 µM)	256 (≈ 1730 µM)	256 (≈ 1730 µM)	128 (≈ 864 µM)	–
OC(Cn1cncn1)(Cn1cncn1)c1ccc(F)cc1F [FLUCONAZOLE]	–	–	–	–	64 (≈ 209 µM)	4 (≈ 13.1 µM)	1 (≈ 3.27 µM)	8 (≈ 26.1 µM)	–	32 (≈ 104 µM)	4 (≈ 13.1 µM)	16 (≈ 52.2 µM)	32 (≈ 104 µM)	2 (≈ 6.53 µM)	–	–	–	–	–	MIC [13]: 64 µg/mL (≈ 209 µM); MIC [14]: 4 µg/mL (≈ 13.1 µM); MIC [16]: 8 µg/mL (≈ 26.1 µM); MIC [19]: 4 µg/mL (≈ 13.1 µM)
